Reference: ChEMBL document CHEMBL3525986, “Nicotinamide N-oxidation by CYP2E1 in human liver microsomes” (Drug Metab Dispos, 2013)

Columns and labels:
Type in all cases: ADME
Cytochrome P450 2B6 = biological target: T1, Cytochrome P450 2B6 (Homo sapiens, UniProt P20813); experiment: Drug metabolism in human liver microsomes assessed as CYP2B6-mediated nicotinamide N-oxide formation by HPLC analysis
T1 sequence (P20813 whole entry): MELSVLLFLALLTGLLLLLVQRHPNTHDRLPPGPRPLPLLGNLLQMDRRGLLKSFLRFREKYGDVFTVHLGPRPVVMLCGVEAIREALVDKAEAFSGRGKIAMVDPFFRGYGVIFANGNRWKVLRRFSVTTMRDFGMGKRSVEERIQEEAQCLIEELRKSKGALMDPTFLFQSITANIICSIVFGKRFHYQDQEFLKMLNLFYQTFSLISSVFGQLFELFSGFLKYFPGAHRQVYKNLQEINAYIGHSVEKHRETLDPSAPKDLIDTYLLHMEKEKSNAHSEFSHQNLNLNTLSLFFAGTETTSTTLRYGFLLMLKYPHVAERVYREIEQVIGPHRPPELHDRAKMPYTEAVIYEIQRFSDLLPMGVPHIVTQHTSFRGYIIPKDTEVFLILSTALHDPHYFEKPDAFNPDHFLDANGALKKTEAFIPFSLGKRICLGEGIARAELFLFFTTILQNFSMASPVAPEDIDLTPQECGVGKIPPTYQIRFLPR

Cytochrome P450 2A6 = biological target: T2, Cytochrome P450 2A6 (Homo sapiens, UniProt P11509); experiment: Drug metabolism in human liver microsomes assessed as CYP2A6-mediated nicotinamide N-oxide formation by HPLC analysis
T2 sequence (P11509 whole entry): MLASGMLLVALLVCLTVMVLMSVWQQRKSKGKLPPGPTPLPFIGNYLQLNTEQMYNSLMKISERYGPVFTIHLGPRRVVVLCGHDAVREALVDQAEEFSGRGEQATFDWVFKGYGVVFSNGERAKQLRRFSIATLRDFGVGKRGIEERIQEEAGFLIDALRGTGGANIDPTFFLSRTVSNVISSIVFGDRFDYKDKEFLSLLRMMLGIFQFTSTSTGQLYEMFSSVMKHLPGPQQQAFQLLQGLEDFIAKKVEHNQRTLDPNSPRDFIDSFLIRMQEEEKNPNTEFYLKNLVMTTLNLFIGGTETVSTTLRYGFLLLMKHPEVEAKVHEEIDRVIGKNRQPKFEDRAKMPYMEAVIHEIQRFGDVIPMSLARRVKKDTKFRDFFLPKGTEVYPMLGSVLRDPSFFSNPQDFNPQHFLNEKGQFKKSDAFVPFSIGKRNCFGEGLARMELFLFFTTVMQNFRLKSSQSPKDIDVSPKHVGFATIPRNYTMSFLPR

Cytochrome P450 2E1 [1] = biological target: T3, Cytochrome P450 2E1 (Homo sapiens, UniProt P05181); experiment: Drug metabolism in human liver microsomes assessed as CYP2E1-mediated nicotinamide N-oxide formation at 3 mM after 30 mins by HPLC analysis; conditions: 0.5 h, 3000 µM
T3 sequence (P05181 whole entry): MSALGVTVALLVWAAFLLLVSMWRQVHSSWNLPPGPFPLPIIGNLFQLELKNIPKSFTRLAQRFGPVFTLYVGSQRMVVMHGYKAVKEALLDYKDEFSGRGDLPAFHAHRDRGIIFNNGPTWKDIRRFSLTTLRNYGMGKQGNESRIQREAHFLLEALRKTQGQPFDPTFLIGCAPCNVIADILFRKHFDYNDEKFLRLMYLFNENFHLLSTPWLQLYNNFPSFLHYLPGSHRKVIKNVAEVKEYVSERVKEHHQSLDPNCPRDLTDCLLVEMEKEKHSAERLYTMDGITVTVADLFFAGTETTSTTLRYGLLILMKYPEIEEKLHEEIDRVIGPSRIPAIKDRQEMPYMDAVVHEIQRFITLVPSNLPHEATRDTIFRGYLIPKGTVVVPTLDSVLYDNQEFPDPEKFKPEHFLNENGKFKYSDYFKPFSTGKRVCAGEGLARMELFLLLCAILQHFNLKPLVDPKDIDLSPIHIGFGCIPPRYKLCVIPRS
How it was run: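 Pooled human liver microsomes at 1 mg/ml in 0.1 M NaH2PO4, pH 7.4, with 1mM NADPH were preincubated 2 min at 37°C. NAM was added at varied concentrations and run 30 min, then stopped with ice-cold methanol. N-oxide was measured by HILIC HPLC with UV at 254 nm against a standard curve. Km and Vmax came from a Michaelis-Menten nonlinear fit. Triplicates.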

Cytochrome P450 2E1 [2] = biological target: T3, Cytochrome P450 2E1; experiment: Drug metabolism in human liver microsomes assessed as CYP2E1-mediated nicotinamide N-oxide formation preincubated for 5 mins at 45 degC after 30 mins by HPLC analysis in absence of NADPH; conditions: 0.5 h
How it was run: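 Before assay, HLM were heated 5 min at 45°C with or without NADPH. Incubation then ran with 2 mM NAM for 30 min in pH 7.4 phosphate buffer. NAM N-oxide was quantified by HILIC HPLC (UV 254 nm) from a standard curve. Triplicate determinations, t-test.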

Cytochrome P450 2E1 [3] = biological target: T3, Cytochrome P450 2E1; experiment: Drug metabolism in human liver microsomes assessed as chlorzoxazone-mediated reduction of CYP2E1-mediated nicotinamide N-oxide formation at 2 mM by HPLC analysis relative to control; conditions: 2000 µM
How it was run: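 Human liver microsomes (1 mg/ml, 1mM NADPH, pH 7.4) were incubated with 2 mM NAM plus 100 μM chlorzoxazone (final 1% acetonitrile) for 30 min at 37°C. Methanol quench, then HILIC HPLC, UV 254 nm. Compared against solvent control; triplicates, t-test.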

Cytochrome P450 2E1 [4] = biological target: T3, Cytochrome P450 2E1; experiment: Drug metabolism in insect microsomes assessed as CYP2E1 (unknown origin)-mediated nicotinamide N-oxide formation after 30 mins by HPLC analysis; conditions: 0.5 h
How it was run: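 Insect cell microsomes overexpressing CYP2E1 were diluted 4-fold with control insect microsomes. Otherwise run as for HLM: pH 7.4 phosphate, 1mM NADPH, 37°C, 30 min, across a range of NAM concentrations. Methanol stop, HILIC HPLC with UV at 254 nm. Triplicates.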

Cytochrome P450 2E1 [5] = biological target: T3, Cytochrome P450 2E1; experiment: Drug metabolism in human liver microsomes assessed as diethyldithiocarbamate-mediated reduction of CYP2E1-mediated nicotinamide N-oxide formation at 2 mM by HPLC analysis relative to control; conditions: 2000 µM
How it was run: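 Microsomes (1 mg/ml HLM, 1mM NADPH, pH 7.4) were preincubated 30 min with 100 μM diethyldithiocarbamate (final 0.1% methanol). Then 2 mM NAM was added for 30 min at 37°C. N-oxide was quantified by HILIC HPLC at 254 nm versus control. Triplicate means, t-test.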

Cytochrome P450 2E1 [6] = biological target: T3, Cytochrome P450 2E1; experiment: Drug metabolism in human liver microsomes assessed as antibody-mediated reduction in CYP2E1-mediated nicotinamide N-oxide formation at 2 mM by HPLC analysis relative to control; parameters: scale not given: the % may be the effect or the level left; conditions: 2000 µM
How it was run: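 HLM (1 mg/ml, pH 7.4 phosphate, 1mM NADPH) were preincubated 5 min at 37°C with 15 microgram anti-CYP2E1 or control mouse antibody. Control antibody was dialysed against Tris to remove azide. Then 2 mM NAM was added for 30 min. HPLC-UV 254 nm quantitation was expressed against the control antibody. Triplicates.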

[7] = biological target: T4, Flavin-containing monooxygenase 3 (Homo sapiens, UniProt P31513); experiment: Drug metabolism in insect microsomes assessed as FMO3 (unknown origin)-mediated nicotinamide N-oxide formation after 30 mins by HPLC analysis; conditions: 0.5 h
T4 sequence (P31513 whole entry): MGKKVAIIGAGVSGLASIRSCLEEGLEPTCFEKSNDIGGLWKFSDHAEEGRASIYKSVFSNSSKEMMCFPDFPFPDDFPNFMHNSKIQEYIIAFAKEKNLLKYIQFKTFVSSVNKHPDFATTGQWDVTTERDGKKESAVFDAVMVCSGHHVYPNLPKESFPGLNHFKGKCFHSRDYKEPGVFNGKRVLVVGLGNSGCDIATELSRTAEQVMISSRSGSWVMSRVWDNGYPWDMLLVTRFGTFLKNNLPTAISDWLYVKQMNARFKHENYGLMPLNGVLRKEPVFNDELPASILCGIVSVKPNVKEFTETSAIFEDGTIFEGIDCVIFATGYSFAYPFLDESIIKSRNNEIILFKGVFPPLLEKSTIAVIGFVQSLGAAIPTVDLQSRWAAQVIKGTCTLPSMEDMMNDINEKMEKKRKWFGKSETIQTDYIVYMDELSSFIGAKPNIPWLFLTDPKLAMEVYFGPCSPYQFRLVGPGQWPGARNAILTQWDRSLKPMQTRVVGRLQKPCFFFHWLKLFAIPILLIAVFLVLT

NC(=O)c1cccnc1 [NIACINAMIDE]
Drug metabolism (Cytochrome P450 2B6): metabolite_not_detected
Drug metabolism (Cytochrome P450 2A6): metabolite_not_detected
Drug metabolism (Cytochrome P450 2E1 [1]): metabolite_detected
Drug metabolism (Cytochrome P450 2E1 [2]): metabolite_detected
fold change (FC) (Cytochrome P450 2E1 [3]): > 5
Drug metabolism (Cytochrome P450 2E1 [4]): Dose-dependent effect
fold change (FC) (Cytochrome P450 2E1 [5]): 8
Activity (Cytochrome P450 2E1 [6]): < 8%
Drug metabolism [7]: metabolite_not_detected
